HTR2A ag – agonists of mouse serotonin 5-HT2A receptor (HTR2A); 360,000 tested, 0.66% active; CHO-K1 mHTR2A beta-arrestin complementation, luminescence; percent of 30 µM serotonin response; activation, % at 7.6 µM; P35363;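 active = activation above a run cutoff, the mean activation of all tested compounds plus 3 SD, cut at about 14% in these data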
TAAR1 antagonist – antagonists of human TAAR1. 360,000 tested, 1.5% active. inhibition, % at 3 µM. AID 624466. Q96RJ0. CHO RD-HGA16 TAAR1, Fluo-8 calcium fluorescence, antagonist;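 active = inhibition above a per-plate cutoff, the mean inhibition of test compounds on that plate plus 3 SD, cut at about 49% in these data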
Target sequence (Q96RJ0 whole entry, looked up): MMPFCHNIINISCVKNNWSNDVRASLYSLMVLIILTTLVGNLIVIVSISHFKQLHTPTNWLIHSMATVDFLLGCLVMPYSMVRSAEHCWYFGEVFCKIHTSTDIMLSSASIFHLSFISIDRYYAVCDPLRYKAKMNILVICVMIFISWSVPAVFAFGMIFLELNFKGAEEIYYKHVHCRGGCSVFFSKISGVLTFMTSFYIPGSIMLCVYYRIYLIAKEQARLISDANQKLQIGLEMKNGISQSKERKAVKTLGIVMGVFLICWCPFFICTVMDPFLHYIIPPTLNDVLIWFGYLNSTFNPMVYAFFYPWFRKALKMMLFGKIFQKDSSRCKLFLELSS
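System: CHO RD-HGA16 cells bearing hTAAR1. Reagent: EC80 β-phenethylamine stimulus. Schedule: seeding 17-24 h prior, 75-min 37 °C, 30-min RT dye loading. Signal: Fluo-8 intracellular calcium dye fluorescence, real-time kinetic reads. Read-out: % inhibition from peak post-agonist over basal fluorescence ratio. Benchmarks: vehicle wells and EC80 agonist wells. Replicates: n of 1.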
TAAR1 ag – agonists of human TAAR1. Q96RJ0. CHO RD-HGA16 TAAR1, Fluo-8 calcium fluorescence; vehicle wells 0%, saturating PEA agonist 100%. activation, % at 3 µM. 360,000 tested, 0.99% active;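 active = activation above the mean activation of all test compounds in the run plus 3 SD, cut at about 38% in these data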
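System: CHO RD-HGA16 cells carrying human TAAR1 plus Gα16; Incubation: 17-24 h seeding, 75 min 37 °C dye, 30 min RT; Measured by: Fluo-8 fluorescence, 5 s baseline then 140 s kinetic read; Control set: DMSO and PEA EC100; Replication: single well for each compound.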
M1 ag – activates human CHRM1 receptor. P11229. CHO-K1 hM1, Fluo-8 calcium fluorescence, agonist mode; 0% DMSO, 100% acetylcholine EC100. activation, % at 3 µM. 360,000 tested, 0.33% active. AID 588814;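 active = activation above the run's mean compound activation plus 3 SD, cut at about 16% in these data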;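 note: peak over basal fluorescence ratio within a 140 s kinetic read after compound addition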
CHRM1 PAM – positive allosteric modulators of human M1 muscarinic receptor; AID 588819; P11229; CHO-K1 hM1, Fluo-8 calcium fluorescence, ACh EC20; 0% = ACh EC20, 100% = maximal ACh; 360,000 tested, 0.088% active; activation, % at 3 µM; in the data active = activation above about 19%, passing the limit was not always enough
CHRM1 antagonist – blocks human M1 muscarinic receptor | P11229 | CHO-K1 hM1, Fluo-8 calcium fluorescence, ACh EC80 antagonist | inhibition, % at 3 µM | 360,000 tested, 1.3% active | AID 588852;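 active = percent inhibition above its own plate's cutoff, namely the mean of that plate's compound wells plus 3 SD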;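 note: peak over basal fluorescence ratio during 140 s after agonist addition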
Numbers stand for hits. A selection: hits, their analogues and other compounds. The true share with any hit is near 3.9%.

How did CC(=O)n1cc([C@H]2C=C(C(=O)N3CCN(Cc4ccccc4)CC3)O[C@@H](OCCCCO)C2)c2ccccc21 do in these assays?
HTR2A ag: inactive; M1 ag: inactive; CHRM1 PAM: inactive; CHRM1 antagonist: inactive

How did Cc1nnc(Nc2ccc(C(=O)N3CCOCC3)cc2)c2ccccc12 do in these assays?
HTR2A ag: inactive; TAAR1 antagonist: inactive; TAAR1 ag: inactive; M1 ag: inactive; CHRM1 PAM: 27.1; CHRM1 antagonist: inactive

What do the screens show for `CCS(=O)(=O)c1ccc2c(c1)N(S(=O)(=O)c1ccc(Cl)cc1)CC(C(=O)O)O2` (stereo not drawn)?
HTR2A ag: inactive; TAAR1 antagonist: inactive; TAAR1 ag: inactive; M1 ag: inactive; CHRM1 PAM: inactive; CHRM1 antagonist: inactive

Results for O=C(Nc1ccccc1Cl)c1ccc2c(=O)n3c(nc2c1)CCC3 ?
HTR2A ag: inactive; TAAR1 antagonist: inactive; TAAR1 ag: inactive; M1 ag: inactive; CHRM1 PAM: inactive; CHRM1 antagonist: inactive

How did CN(C)CCCN1c2ccccc2CCc2ccccc21 do in these assays?
HTR2A ag: inactive; TAAR1 antagonist: inactive; TAAR1 ag: inactive; M1 ag: inactive; CHRM1 PAM: inactive; CHRM1 antagonist: 87

What do the screens show for `c1ccc(N2CC[N+]3(CCCC3)CC2)nc1`?
HTR2A ag: inactive; TAAR1 antagonist: inactive; TAAR1 ag: inactive; M1 ag: inactive; CHRM1 PAM: inactive; CHRM1 antagonist: 54.5

What do the screens show for `Cc1nn(C)c(C)c1/C=C/C(=O)c1ccc(Cl)cc1Cl`?
HTR2A ag: inactive; TAAR1 antagonist: inactive; TAAR1 ag: inactive; M1 ag: inactive; CHRM1 PAM: inactive; CHRM1 antagonist: inactive

How did CC12CCC3(CO)COC(c4ccccc4O1)C2C3 (stereo not drawn) do in these assays?
HTR2A ag: inactive; TAAR1 antagonist: inactive; TAAR1 ag: inactive; M1 ag: inactive; CHRM1 PAM: inactive; CHRM1 antagonist: inactive

What do the screens show for `CCCNC(=O)c1ccc(N2CCC3(CC2)CC(c2ccccc2)=NO3)c(NC(=O)c2ccccc2)c1`?
HTR2A ag: inactive; TAAR1 antagonist: inactive; TAAR1 ag: inactive; M1 ag: inactive; CHRM1 PAM: inactive; CHRM1 antagonist: 32.0

Results for CC1C(=O)N2CCCc3cc(S(=O)(=O)NCc4ccccc4Cl)cc1c32 (stereo not drawn) ?
HTR2A ag: inactive; TAAR1 antagonist: inactive; TAAR1 ag: inactive; M1 ag: inactive; CHRM1 PAM: inactive; CHRM1 antagonist: inactive

Results for CCOC(=O)N1CCN(C(=O)c2ccc3c(=O)n(CCc4ccccc4)c(=O)[nH]c3c2)CC1 ?
HTR2A ag: inactive; TAAR1 antagonist: inactive; TAAR1 ag: inactive; M1 ag: inactive; CHRM1 PAM: inactive; CHRM1 antagonist: 48.9

How did CCS(=O)(=O)N1CCN(S(=O)(=O)c2ccc(Cl)s2)CC1 do in these assays?
HTR2A ag: inactive; TAAR1 antagonist: inactive; TAAR1 ag: inactive; M1 ag: inactive; CHRM1 PAM: inactive; CHRM1 antagonist: 37

What do the screens show for `CCCCc1ccc(NC(=O)CSc2nc(=O)n(CCN(C)C)c3c2CCC3)cc1`?
HTR2A ag: inactive; TAAR1 antagonist: inactive; TAAR1 ag: inactive; M1 ag: inactive; CHRM1 PAM: inactive; CHRM1 antagonist: inactive

Results for CCCCCOC(=O)C1=C(C)Nc2ncnn2C1c1cccs1 (stereo not drawn) ?
HTR2A ag: inactive; TAAR1 antagonist: 57; TAAR1 ag: inactive; M1 ag: inactive; CHRM1 PAM: inactive; CHRM1 antagonist: 27

What do the screens show for `O=C(Cc1ccccc1)NCc1ccc(-n2cccc2)cc1`?
HTR2A ag: inactive; TAAR1 antagonist: inactive; TAAR1 ag: 37.9; M1 ag: inactive; CHRM1 PAM: inactive; CHRM1 antagonist: inactive

How did COC(=O)CNC(=O)CNC(=O)c1nn(-c2ccc(OC)c(Cl)c2)c(=O)c2ccccc12 do in these assays?
HTR2A ag: inactive; TAAR1 antagonist: inactive; TAAR1 ag: inactive; M1 ag: inactive; CHRM1 PAM: inactive; CHRM1 antagonist: inactive

How did CN1CCN(C(=O)/C(=C/c2ccc(F)cc2)c2ccsc2)CC1 do in these assays?
HTR2A ag: inactive; TAAR1 antagonist: inactive; TAAR1 ag: inactive; M1 ag: inactive; CHRM1 PAM: inactive; CHRM1 antagonist: 98

What do the screens show for `COc1cc(OC)c(Nc2cc(C)nc3nc(C)nn23)cc1Cl`?
HTR2A ag: inactive; TAAR1 antagonist: inactive; TAAR1 ag: inactive; M1 ag: inactive; CHRM1 PAM: inactive; CHRM1 antagonist: 103

Results for Cn1ncc(Cl)c1C(=O)Nc1nnc(C2CC2)s1 ?
HTR2A ag: inactive; TAAR1 antagonist: inactive; TAAR1 ag: inactive; M1 ag: inactive; CHRM1 PAM: inactive; CHRM1 antagonist: inactive

Results for COc1ccc(C(=O)c2[nH]c(N)c(C(=O)c3c[nH]c4ccccc34)c2-c2ccc(OC)cc2)cc1 ?
TAAR1 antagonist: inactive; TAAR1 ag: inactive

What do the screens show for `O=C(CN1CCCCCC1)N1c2ccccc2C=Cc2ccccc21`?
HTR2A ag: inactive; TAAR1 antagonist: inactive; TAAR1 ag: inactive; M1 ag: inactive; CHRM1 PAM: inactive; CHRM1 antagonist: 97.7

Results for Clc1ccccc1N1CCN(Cc2c[nH]c3ccccc23)CC1 ?
HTR2A ag: inactive; TAAR1 antagonist: inactive; TAAR1 ag: inactive; M1 ag: inactive; CHRM1 PAM: inactive; CHRM1 antagonist: inactive

Results for CCCN1C(=O)c2cc(C(=O)Nc3cccc(C(C)=O)c3)ccc2C1Nc1cccc(C(C)=O)c1 (stereo not drawn) ?
HTR2A ag: inactive; TAAR1 antagonist: 73.8; TAAR1 ag: inactive; M1 ag: inactive; CHRM1 PAM: inactive; CHRM1 antagonist: inactive

Results for COC(=O)c1ccc(NC(=O)COC(=O)CCC2CCCC2)cc1 ?
HTR2A ag: inactive; TAAR1 antagonist: inactive; TAAR1 ag: inactive; M1 ag: inactive; CHRM1 PAM: inactive; CHRM1 antagonist: inactive

How did COC(=O)c1sc(-c2ccc(C(C)(C)C)cc2)cc1NC(=O)CSCC(=O)O do in these assays?
HTR2A ag: inactive; TAAR1 antagonist: 49.0; TAAR1 ag: inactive; M1 ag: inactive; CHRM1 PAM: inactive; CHRM1 antagonist: inactive

What do the screens show for `Cc1noc(C)c1COc1ccccc1C(=O)NCc1ccco1`?
HTR2A ag: inactive; TAAR1 antagonist: inactive; TAAR1 ag: inactive; M1 ag: inactive; CHRM1 PAM: inactive; CHRM1 antagonist: inactive

How did COc1ccc2oc(=O)c(C(=O)C[n+]3cccc(C)c3)cc2c1 do in these assays?
HTR2A ag: inactive; TAAR1 antagonist: inactive; TAAR1 ag: inactive; M1 ag: inactive; CHRM1 PAM: inactive; CHRM1 antagonist: 32

Results for c1ccc(CN2c3ccccc3-c3nc4ccccc4n3C2c2ccccn2)cc1 (stereo not drawn) ?
HTR2A ag: inactive; TAAR1 antagonist: 54.8; TAAR1 ag: inactive; M1 ag: inactive; CHRM1 PAM: inactive; CHRM1 antagonist: inactive

Results for Cc1cccc2nc(-c3ccccc3)nc(N[C@@H](CO)c3ccccc3)c12 ?
HTR2A ag: inactive; TAAR1 antagonist: inactive; TAAR1 ag: inactive; M1 ag: inactive; CHRM1 PAM: inactive; CHRM1 antagonist: inactive

High-throughput results from PubChem BioAssay.
